Consider two compounds from ChEMBL document CHEMBL1154927, “Photooxidation and Phototoxicity of pi-extended squaraines” (J Med Chem, 2010).

Data set [1] relates to HeLa. Description: Photocytotoxicity against human HeLa cells treated for 3 hrs followed by 15 J/mc2 irradiation measured 24 hrs after irradiation by resazurin proliferation assay. Format: functional. The method, boiled down:
(§1)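 Cells were seeded to reach plateau growth: HeLa and B78-H1 at 5000, HepG2 and MCF-7 at 7000 cells/well. They were incubated 3 h with increasing squaraine concentrations (DMSO stock, final DMSO <0.2%, DMSO-matched control), then irradiated 30 min with a metal halogen lamp (15 J/cm2). Resazurin proliferation was read 24 h later as % of untreated fluorescence. IC50 was estimated from dose-response plots; means ± SDs of three independent experiments.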

Data set [2] concerns HepG2. As to the kind of experiment: Photocytotoxicity against human HepG2 cells treated for 3 hrs followed by 15 J/mc2 irradiation measured 24 hrs after irradiation by resazurin proliferation assay. The format is functional. The method, boiled down: as §1
(Resazurin is reduced to fluorescent resorufin, in cell work by metabolically active cells.)

Data set [3] concerns HeLa. As to the kind of experiment: Cellular uptake in human HeLa cells assessed as localization to cytoplasm at 1 uM after 4 hrs by confocal laser microscopy. The format is ADME, cell-based. A digest of the protocol:
(§2)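 HeLa cells seeded (2 × 10^5) on coverslips, treated 24 h later with squaraine for 3 h (figure legend states 4 h), then irradiated with a metal halogen white lamp at 15 J/cm2. Cells were fixed with PFA, permeabilized with Triton X-100 (0.1% in PBS) and nuclei stained with Hoechst. Localization was imaged by confocal laser microscopy.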

Data set [4] has as its system HeLa. As to the kind of experiment: Cellular uptake in human HeLa cells assessed as localization to nucleus at 1 uM after 4 hrs by confocal laser microscopy. The format is ADME, cell-based. The method, boiled down:
as §2

Data set [5] has as its system HeLa. As to the kind of experiment: Cytotoxicity against human HeLa cells under dark condition after 24 hrs by resazurin proliferation assay. The format is cell-based. A digest of the protocol:
(§3)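 Cells were seeded to reach plateau growth: HeLa and B78-H1 at 5000, HepG2 and MCF-7 at 7000 cells/well. They were exposed to increasing squaraine concentrations in the dark, with compound from DMSO diluted in medium (final DMSO <0.2%). Viability was measured by resazurin fluorescence as RFU treated/RFU untreated × 100. Values are means ± SDs of three independent experiments.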

The test system of data set [6] is HepG2. As to the kind of experiment: Cytotoxicity against human HepG2 cells under dark condition after 24 hrs by resazurin proliferation assay. The format is cell-based. Conditions: hepg2, 24 h. The method, boiled down: as §3
Data set [7] is described as follows: Cytotoxicity against mouse B78H1 cells under dark condition after 24 hrs by resazurin proliferation assay. Conditions: b78h1, 24 h. The format is cell-based. A digest of the protocol:
as §3

The test system of data set [8] is MCF7. Description: Cytotoxicity against human MCF7 cells under dark condition after 24 hrs by resazurin proliferation assay. The format is cell-based. Conditions: mcf7, 24 h. A digest of the protocol: as §3
The subject of data set [9] is HeLa. Description: Cytotoxicity against human HeLa cells under dark condition at 5 uM after 24 hrs by resazurin proliferation assay. Format: cell-based. A digest of the protocol: as §3
Data set [10] deals with HepG2. As to the kind of experiment: Cytotoxicity against human HepG2 cells under dark condition at 5 uM after 24 hrs by resazurin proliferation assay. Format: cell-based. Conditions: hepg2, 24 h. The method, boiled down:
as §3

Data set [11] is described as follows: Cytotoxicity against mouse B78H1 cells under dark condition at 5 uM after 24 hrs by resazurin proliferation assay. Format: cell-based. To be noted: b78h1, 24 h. A digest of the protocol: as §3
Data set [12] concerns MCF7. Description: Cytotoxicity against human MCF7 cells under dark condition at 5 uM after 24 hrs by resazurin proliferation assay. Conditions: mcf7, 24 h. The format is cell-based. A digest of the protocol: as §3
The test system of the next data set is HUVEC. As to the kind of experiment: Cytotoxicity against HUVEC cells under dark condition after 24 hrs by resazurin proliferation assay. The format is cell-based. Conditions: human.
In data set [13] the test system is Mus musculus. As to the kind of experiment: Toxicity in C57BL/6 mouse bearing mouse B78H1 cells assessed as mortality at 3 umol/kg, iv measured after 1 week. Conditions: in vivo, 168 h. The format is organism-based. A digest of the protocol: (§4)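 Squaraine given to mice at 3 μmol/kg (the dose used for PDT experiments), formulated in small unilamellar dioleoylphosphatidylcholine liposomes and injected.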

The test system of data set [14] is Mus musculus. As to the kind of experiment: Toxicity in C57BL/6 mouse bearing mouse B78H1 cells assessed as behavioral changes at 3 umol/kg, iv measured for 1 week. The format is organism-based. To be noted: in vivo, 168 h. A digest of the protocol:
as §4

Data set [15] is described as follows: Photocytotoxicity against mouse B78H1 cells treated for 3 hrs followed by 15 J/mc2 irradiation measured 24 hrs after irradiation by resazurin proliferation assay. Format: functional. The method, boiled down: as §1
Data set [16] relates to MCF7. As to the kind of experiment: Photocytotoxicity against human MCF7 cells treated for 3 hrs followed by 15 J/mc2 irradiation measured 24 hrs after irradiation by resazurin proliferation assay. The format is functional. The method, boiled down: as §1
The subject of data set [17] is HeLa. Description: Photocytotoxicity against human HeLa cells assessed as cell growth arrest at 1.5 uM for 3 hrs followed by 15 J/mc2 irradiation measured 72 hrs after irradiation by resazurin proliferation assay. The format is functional, cell-based. The method, boiled down: (§5)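 HeLa cells were given squaraine, irradiated with light (15 J/cm2), and followed for up to 72 h after light treatment for proliferation. Controls were cells treated only with light.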

Data set [18] deals with HeLa. Description: Photocytotoxicity against human HeLa cells assessed as induction of lipid peroxidation-mediated malondialdehyde production at 1.8 uM for 3 hrs followed by 15 J/mc2 irradiation by TBARS assay relative to untreated control. Format: functional.
In data set [19] the test system is MCF7. As to the kind of experiment: Photocytotoxicity against human MCF7 cells assessed as induction of lipid peroxidation-mediated malondialdehyde production at 1.8 uM for 3 hrs followed by 15 J/mc2 irradiation by TBARS assay relative to untreated control. The format is functional, cell-based.
Data set [20] has as its system MCF7. Description: Photocytotoxicity against human MCF7 cells assessed as induction of lipid peroxidation-mediated malondialdehyde production at 9.6 uM for 3 hrs followed by 15 J/mc2 irradiation by TBARS assay relative to untreated control. Format: functional, cell-based.
The subject of data set [21] is HeLa. Description: Photocytotoxicity against human HeLa cells assessed as apoptotic cells at 1.5 uM for 3 hrs followed by 15 J/mc2 irradiation by annexin V/propidium iodide staining-based FACS flow cytometry (Rvb=1.3%). Format: functional.
The test system of data set [22] is HeLa. As to the kind of experiment: Photocytotoxicity against human HeLa cells assessed as necrotic cells at 1.5 uM for 3 hrs followed by 15 J/mc2 irradiation by annexin V/propidium iodide staining-based FACS flow cytometry (Rvb=1.0%). Format: functional. On the technique in general: A flow cytometer gives signals particle by particle.
The subject of data set [23] is HeLa. As to the kind of experiment: Photocytotoxicity against human HeLa cells assessed as necrotic cells at 1.5 uM for 3 hrs followed by 15 J/mc2 measured 72 hrs irradiation by propidium iodide staining. The format is functional, cell-based. A digest of the protocol:
(§6)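 HeLa cells (2.5 × 10^5, six-well) were treated with squaraine the next day and photoactivated. The medium was then replaced with fresh medium containing Hoechst and PI (both 2 μg/mL). Living cells were time-lapse imaged at 37 °C, 5% CO2 over 72 h, with necrotic (PI-red, swollen) and apoptotic (shrinkage, blebbing, apoptotic bodies) morphology scored. Controls had no squaraine.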

For data set [24], the system named is HeLa. Description: Induction of apoptosis in human HeLa cells assessed as apoptotic bodies at 1.5 uM for 3 hrs followed by 15 J/mc2 measured 72 hrs irradiation by propidium iodide staining. The format is functional, cell-based. A digest of the protocol:
as §6

The test system of data set [25] is HeLa. Description: Induction of apoptosis in human HeLa cells assessed as caspase 3/7 activation at 1.5 uM for 3 hrs followed by 15 J/mc2. The format is functional, cell-based. The method, boiled down:
(§7)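 HeLa cells (5000/well) were incubated 3 h with squaraine and irradiated at 15 J/cm2. Caspase-3/7 activity was measured 2.5, 16 and 22 h after light using a homogeneous fluorogenic reagent (substrate 1:100 in buffer, 1:1 with sample), with ex 485/em 530 nm. Values are means ± SDs of at least two independent experiments.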

In data set [26] the test system is HeLa. Description: Cellular uptake in human HeLa cells assessed as localization to cytoplasm at 8 uM after 4 hrs by confocal laser microscopy. Format: ADME, cell-based. A digest of the protocol:
as §2

Data set [27] deals with HeLa. As to the kind of experiment: Cellular uptake in human HeLa cells assessed as localization to nucleus at 8 uM after 4 hrs by confocal laser microscopy. The format is ADME, cell-based. A digest of the protocol: as §2
For data set [28], the system named is HeLa. Description: Photocytotoxicity against human HeLa cells assessed as cell growth arrest at 9.6 uM for 3 hrs followed by 15 J/mc2 irradiation measured 72 hrs after irradiation by resazurin proliferation assay. Format: functional, cell-based. The method, boiled down:
as §5

For data set [29], the system named is HeLa. As to the kind of experiment: Photocytotoxicity against human HeLa cells assessed as induction of lipid peroxidation-mediated malondialdehyde production at 9.6 uM for 3 hrs followed by 15 J/mc2 irradiation by TBARS assay relative to untreated control. Format: functional.
Data set [30] deals with HeLa. Description: Photocytotoxicity against human HeLa cells assessed as apoptotic cells at 9.6 uM for 3 hrs followed by 15 J/mc2 irradiation by annexin V/propidium iodide staining-based FACS flow cytometry (Rvb=1.3%). Format: functional.
The test system of data set [31] is HeLa. Description: Photocytotoxicity against human HeLa cells assessed as necrotic cells at 9.6 uM for 3 hrs followed by 15 J/mc2 irradiation by annexin V/propidium iodide staining-based FACS flow cytometry (Rvb=1.0%). The format is functional.
For data set [32], the system named is HeLa. Description: Photocytotoxicity against human HeLa cells assessed as necrotic cells at 9.6 uM for 3 hrs followed by 15 J/mc2 measured 72 hrs irradiation by propidium iodide staining. The format is functional, cell-based. The method, boiled down:
as §6

In data set [33] the test system is HeLa. As to the kind of experiment: Induction of apoptosis in human HeLa cells assessed as apoptotic bodies at 9.6 uM for 3 hrs followed by 15 J/mc2 measured 72 hrs irradiation by propidium iodide staining. Format: functional, cell-based. The method, boiled down: as §6
In data set [34] the test system is HeLa. Description: Induction of apoptosis in human HeLa cells assessed as caspase 3/7 activation at 9.6 uM for 3 hrs followed by 15 J/mc2. Format: functional, cell-based. A digest of the protocol:
as §7

Activity calls are given as the source filed them. The calls are words filed in the database; no cut-off is given here.

Turning to `CCCCCCN1/C(=C/C2=C([O-])C(=C\c3sc4ccccc4[n+]3CCCCCC)/C2=O)Sc2ccccc21`, the Activity is given as 80% in the data set on HeLa [1]; 80% with HepG2 [2]; “Non-toxic” with HeLa [5]; “Non-toxic” in the data set on HepG2 [6]; “Non-toxic” in data set [7]; “Non-toxic” in the data set with MCF7 [8]. The Activity result in the data set with HeLa [9] is on record as “Toxic”; with HepG2 [10] it was “Toxic”; in data set [11], “Toxic”; in the data set on MCF7 [12], “Toxic”; in the data set with HUVEC, “Non-toxic”; with Mus musculus [13], “Non-toxic”. Besides, the Activity entry was “Non-toxic” in the data set with Mus musculus [14]; 80% in [15]; 80% in the data set with MCF7 [16]; 3.9% in the data set on HeLa [21]; 9.5% in the data set on HeLa [22]. Further, the Drug uptake result with HeLa [3] is “Active”; with HeLa [4], “Not Active”. Also, the outcome in the data set on HeLa [17], in the data set on MCF7 [19], in the data set on MCF7 [20], in the data set with HeLa [23], in the data set with HeLa [24] and in the data set with HeLa [25] was Active. Also, the “fold change (FC)” value with HeLa [18] was 4.
Regarding `CCCCCC[n+]1c(/C=C2\C(=O)C(c3ccc(-c4ccc(-c5ccc(C6=C([O-])/C(=C\c7sc8ccccc8[n+]7CCCCCC)C6=O)s5)s4)s3)=C2[O-])sc2ccccc21`, the figures for the Drug uptake entry in the data set on HeLa [26] and in the data set with HeLa [27] were “Active” and “Not Active”, respectively. The outcome with HeLa [28], in the data set with MCF7 [19], in the data set on MCF7 [20], in the data set on HeLa [32], in the data set with HeLa [33] and with HeLa [34] was Active. For the same compound, the “fold change (FC)” value with HeLa [29] was found to be 4. The results for the Activity in the data set with HeLa [30] and in the data set with HeLa [31] were 8.8% and 25.9%, respectively.
